The source made the active and inactive calls. The rule behind the calls is not given here.
Tests used:
SK-OV-3 [1] = test: Cell cycle arrest in human SKOV3 cells assessed as accumulation of cells at G2/M phase after 24 hrs by propidium iodide staining-based FACS analysis; type: functional
Outline: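 Cells were seeded at 5 × 10^5 per well in DMEM with 10% FBS and left overnight, then exposed to 0.1, 0.5 or 1 µM for 24 h. DMSO served as the negative control and 50 nM camptothecin as the positive control. Cells were trypsinized, fixed in 70% ethanol for 30 min at 4 °C, stained with 50 µg/mL PI plus 100 µg/mL RNase A for 30 min in the dark, and analysed by flow cytometry. Results are mean ± SD of three experiments, compared by ANOVA with Dunnett's test.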

Tubulin (Homo sapiens) [2] = biological target: T1, Tubulin (Homo sapiens) (UniProt P68371+Q9H4B7+P0DPH7+P68366+Q13509+Q71U36+P04350+Q3ZCM7+P07437+P68363+Q9BQE3+Q6PEY2+Q13885+Q9BVA1+Q9BUF5); test: Inhibition of tubulin polymerization in human HeLa cells assessed as chromatin condensation at 1 uM after 24 hrs by Hoechst 33258 staining-based fluorescence microscopic analysis; type: cell-based
Outline: (§1)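 Cells seeded at 12.5 × 10^4 per well and exposed to 1 µM compound for 24 h. Nuclei were stained with Hoechst 33258 (10 µg/mL, 30 min, 37 °C), then fixed in 4% formaldehyde/PBS (15 min, RT). Cells were permeabilized with 1% Triton X-100, blocked with 2% BSA/PBS for 1 h, and incubated with anti-α-tubulin-FITC (1:50) overnight at 4 °C. Imaged by fluorescence microscopy.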

HaCaT [3] = test: Induction of apoptosis in human HaCaT cells assessed as increase in histone-associated DNA fragments in mononucleosomes after 24 hrs by ELISA; type: cell-based
Outline: (§2)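 Cells (2 × 10^4) were incubated for 24 h at 0.1, 0.5 or 1 µM, lysed and centrifuged. Supernatants went onto a streptavidin plate with anti-histone-biotin and anti-DNA-peroxidase for 2 h, followed by ABTS for 30 min and a reading at 405 nm. Nucleosome content was expressed as an enrichment factor, as mean ± SD of three experiments.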

SK-OV-3 [4] = test: Induction of apoptosis in human SKOV3 cells assessed as increase in histone-associated DNA fragments in mononucleosomes after 24 hrs by ELISA; type: functional, cell-based; outline: as §2
Tubulin = test: Inhibition of tubulin polymerization in human HaCaT cells assessed as chromatin condensation at 1 uM after 24 hrs by Hoechst 33258 staining-based fluorescence microscopic analysis; type: cell-based
Outline: (§3)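 Cells were seeded at 12.5 × 10^4 per well and treated at 1 µM for 24 h. They were stained with Hoechst 33258 (10 µg/mL, 30 min, 37 °C), fixed in 4% formaldehyde, permeabilized with 1% Triton X-100 and blocked in 2% BSA. Anti-α-tubulin-FITC (1:50) was applied overnight at 4 °C, and cells were imaged by fluorescence microscopy.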

MDA-MB-231 [5] = test: Induction of apoptosis in human MDA-MB-231 cells assessed as increase in histone-associated DNA fragments in mononucleosomes after 24 hrs by ELISA; type: functional, cell-based; outline: as §2
Tubulin (Homo sapiens) [6] = biological target: T1, Tubulin (Homo sapiens); test: Inhibition of tubulin polymerization in human A431 cells assessed as chromatin condensation at 1 uM after 24 hrs by Hoechst 33258 staining-based fluorescence microscopic analysis; type: cell-based; outline: as §3
A-431 [7] = test: Induction of apoptosis in human A431 cells assessed as increase in histone-associated DNA fragments in oligonucleosomes after 24 hrs by ELISA; type: functional, cell-based; outline: as §2
Tubulin (Homo sapiens) [8] = biological target: T1, Tubulin (Homo sapiens); test: Inhibition of tubulin polymerization in human MCF7 cells assessed as chromatin condensation at 1 uM after 24 hrs by Hoechst 33258 staining-based fluorescence microscopic analysis; type: cell-based; outline: as §1
MCF7 [9] = test: Induction of apoptosis in human MCF7 cells assessed as increase in histone-associated DNA fragments in mononucleosomes after 24 hrs by ELISA; type: functional, cell-based; outline: as §2
Tubulin (Homo sapiens) [10] = biological target: T1, Tubulin (Homo sapiens); test: Inhibition of tubulin polymerization in human SKOV3 cells assessed as chromatin condensation at 1 uM after 24 hrs by Hoechst 33258 staining-based fluorescence microscopic analysis; type: cell-based; outline: as §1
A-431 [11] = test: Induction of apoptosis in human A431 cells assessed as increase in histone-associated DNA fragments in mononucleosomes at 0.1 uM after 24 hrs by ELISA; type: functional, cell-based; outline: as §2
MCF7 [12] = test: Induction of apoptosis in human MCF7 cells assessed as increase in histone-associated DNA fragments in mononucleosomes at 0.1 uM after 24 hrs by ELISA; type: functional, cell-based; outline: as §2
HaCaT [13] = test: Induction of apoptosis in human HaCaT cells assessed as increase in histone-associated DNA fragments in oligonucleosomes at 0.1 uM after 24 hrs by ELISA; type: cell-based
Outline: (§4)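 HaCaT cells (2 × 10^4), grown in DMEM with 10% FBS, penicillin/streptomycin and 2 mM L-glutamine, exposed to compound (DMSO stock) for 24 h. Cells lysed, supernatant taken after centrifugation and incubated 2 h on a streptavidin-coated plate with anti-histone-biotin and anti-DNA-peroxidase. ABTS added for 30 min, A405 read. Output is enrichment factor vs control, mean ± SD of three independent experiments.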

MCF7 [14] = test: Induction of apoptosis in human MCF7 cells assessed as increase in histone-associated DNA fragments in oligonucleosomes at 0.1 uM after 24 hrs by ELISA; type: functional, cell-based; outline: as §2
HeLa = test: Potency index, ratio of CA-4 IC50 to compound IC50 for cytotoxicity against human HeLa cells; type: functional
MDA-MB-231 [15] = test: Induction of apoptosis in human MDA-MB-231 cells assessed as increase in histone-associated DNA fragments in oligonucleosomes at 0.1 uM after 24 hrs by ELISA; type: functional, cell-based; outline: as §2
HaCaT [16] = test: Induction of apoptosis in human HaCaT cells assessed as increase in histone-associated DNA fragments in mononucleosomes at 0.1 uM after 24 hrs by ELISA; type: cell-based; outline: as §4

Structure (SMILES)	Activity (SK-OV-3 [1])	inhibition (Tubulin (Homo sapiens) [2])	Activity (HaCaT [3])	Activity (SK-OV-3 [4])	inhibition (INH) (Tubulin)	Activity (MDA-MB-231 [5])	inhibition (Tubulin (Homo sapiens) [6])	Activity (A-431 [7])	inhibition (Tubulin (Homo sapiens) [8])	Activity (MCF7 [9])	inhibition (Tubulin (Homo sapiens) [10])	Activity (A-431 [11])	Activity (MCF7 [12])	Activity (HaCaT [13])	Activity (MCF7 [14])	Ratio IC50 (HeLa)	Activity (MDA-MB-231 [15])	Activity (HaCaT [16])
COc1ccc(-c2ocnc2-c2cc(Br)c(OC)c(OC)c2)cc1SC	Dose-dependent effect	Active	Dose-dependent effect	Dose-dependent effect	Active	Dose-dependent effect	Active	Dose-dependent effect	Active	Dose-dependent effect	Active	–	–	–	–	–	–	–
COc1ccc(-c2ocnc2-c2cc(OC)c(SC)c(OC)c2)cc1O	–	–	–	–	–	–	–	–	–	–	–	Active	Active	Toxic	Active	10	Active	Toxic

Reference: ChEMBL document CHEMBL4145466, “Design, synthesis, and biological evaluation of novel combretastatin A-4 thio derivatives as microtubule targeting agents” (Eur J Med Chem, 2018)
